From ChEMBL document CHEMBL1649123, “Erythromycin- and chloramphenicol-induced ribosomal assembly defects are secondary effects of protein synthesis inhibition” (2009) come the findings set out here.

Test [1] relates to Escherichia coli. The test can be described thus: Inhibition of small ribosomal subunit assembly in Escherichia coli assessed as accumulation of 16S rRNA at 7 ug/ml after 2 hrs by sucrose gradient fractionation at 25 degC. It counts as functional, organism-based. The gist of the method: (§1)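 MG1655 grown in 2× YT at 25 or 37°C to A600 0.2, then drug added (final concentration as per line). Incubated 2 h at 25°C or 1 h at 37°C. Freeze-thaw lysis used lysozyme and DNase I. Lysate was run on a 10–25% sucrose gradient in buffer D, pH 8, for 13.5 h at 4°C. Fraction RNA was dot-blotted with 32P-labelled 16S/23S oligonucleotide probes, loading 0.2 pmol 50S-fraction 23S RNA.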

For test [2], the system named is Escherichia coli. Kind of test: Inhibition of ribosomal subunit assembly in Escherichia coli assessed as accumulation of partially processed 23S rRNA in 30S, 40S and 50S fractions at 7 ug/ml after 1 hr by primer extension analysis at 37 degC. It counts as functional, organism-based. The gist of the method:
(§2)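 Ribosomes from MG1655 drug-treated in 2× YT (1 h at 37°C or 2 h at 25°C from A600 0.2) were separated on 10–25% sucrose gradients. RNA was isolated from fractions by isopropanol precipitation and guanidinium thiocyanate/silica binding. 5′ ends of 23S and 16S rRNA were mapped by reverse transcription from specific primers, alongside sequencing lanes.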

Test [3] concerns Escherichia coli. Kind of test: Antimicrobial activity against Escherichia coli at 7 ug/ml after 8 hrs. In kind it is functional. In short, it runs like this:
(§3)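 E. coli MG1655 culture growth followed by optical density over 8 h, with the drug-treated culture expressed relative to an untreated control culture.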

The test system of test [4] is Escherichia coli. Kind of test: Inhibition of ribosomal subunit assembly in Escherichia coli assessed as reduction in mature 23S rRNA at 7 ug/ml. In kind it is functional.
In test [5] the test system is Escherichia coli. Kind of test: Inhibition of large ribosomal subunit assembly in Escherichia coli assessed as accumulation of 23S rRNA in 70S and 50S fractions at 7 ug/ml after 2 hrs by sucrose gradient fractionation at 25 degC. In kind it is functional, organism-based. In short, it runs like this: as §1
Test [6] concerns Escherichia coli. Kind of test: Inhibition of ribosomal subunit assembly in Escherichia coli assessed as retardation of 16S rRNA processing at 100 ug/ml after 2 hrs by primer extension analysis at 25 degC. In kind it is functional, organism-based. The gist of the method:
as §2

The test system of test [7] is Escherichia coli. Kind of test: Inhibition of large ribosomal subunit assembly in Escherichia coli assessed as accumulation of 23S rRNA in 70S and 50S fractions at 7 ug/ml after 1 hr by sucrose gradient fractionation at 37 degC. In kind it is functional, organism-based. The gist of the method: as §1
The subject of test [8] is Escherichia coli. Kind of test: Inhibition of ribosomal subunit assembly in Escherichia coli assessed as accumulation of partially processed 23S rRNA in 30S, 40S and 50S fractions at 7 ug/ml after 2 hrs by primer extension analysis at 25 degC. It counts as functional, organism-based. In short, it runs like this:
as §2

For test [9], the system named is Escherichia coli. The test can be described thus: Inhibition of ribosomal subunit assembly in Escherichia coli assessed as accumulation of partially processed 23S rRNA in 30S, 40S and 50S fractions at 100 ug/ml after 2 hrs by primer extension analysis at 25 degC. It counts as functional, organism-based. In short, it runs like this:
as §2

The test system of test [10] is Escherichia coli. Kind of test: Inhibition of ribosomal subunit assembly in Escherichia coli assessed as accumulation of assembly-deffective particles between 50S and 20S regions after 10 mins by sucrose gradient fractionation. In kind it is functional, organism-based. In short, it runs like this: (§4)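 Cells grown at 37°C in tryptone/yeast extract/NaCl to A600 0.2, then exposed to erythromycin (final 100 μg/ml) or chloramphenicol (final 7 μg/ml). After 5, 10 or 60 min, pulsed 5 min with [3H]uridine, 2 μCi per 50 ml; some samples chased 5 min with rifampin, final 500 μg/ml. Sucrose gradients cut into 40 fractions; TCA-precipitable radioactivity counted by scintillation.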

Test [11] relates to Escherichia coli. The test can be described thus: Inhibition of ribosomal subunit assembly in Escherichia coli assessed as accumulation of assembly-deffective particles between 50S and 20S regions after 60 mins by sucrose gradient fractionation. It counts as functional, organism-based. The gist of the method:
as §4

Test [12] relates to Escherichia coli. The test can be described thus: Inhibition of ribosomal subunit assembly in Escherichia coli assessed as retardation of 16S rRNA processing at 100 ug/ml after 1 hr by primer extension analysis at 37 degC. In kind it is functional, organism-based. In short, it runs like this:
as §2

The test system of test [13] is Escherichia coli. The test can be described thus: Inhibition of small ribosomal subunit assembly in Escherichia coli assessed as accumulation of 16S rRNA at 7 ug/ml after 1 hr by sucrose gradient fractionation at 37 degC. In kind it is functional, organism-based. The gist of the method: as §1
Test [14] relates to Escherichia coli. Kind of test: Inhibition of large ribosomal subunit assembly in Escherichia coli assessed as accumulation of 23S rRNA in 40S fraction at 7 ug/ml after 1 hr by sucrose gradient fractionation at 37 degC. It counts as functional, organism-based. In short, it runs like this:
as §1

Test [15] deals with Escherichia coli. Kind of test: Inhibition of ribosomal subunit assembly in Escherichia coli assessed as retardation of 16S rRNA processing at 7 ug/ml after 2 hrs by primer extension analysis at 25 degC. It counts as functional, organism-based. The gist of the method:
as §2

In test [16] the test system is Escherichia coli. Kind of test: Inhibition of ribosomal subunit assembly in Escherichia coli assessed as retardation of 16S rRNA processing at 7 ug/ml after 1 hr by primer extension analysis at 37 degC. In kind it is functional, organism-based. In short, it runs like this:
as §2

The subject of test [17] is Escherichia coli. The test can be described thus: Inhibition of ribosomal subunit assembly in Escherichia coli assessed as accumulation of partially processed 23S rRNA in 30S, 40S and 50S fractions at 100 ug/ml after 1 hr by primer extension analysis at 37 degC. It counts as functional, organism-based. The gist of the method:
as §2

The test system of test [18] is Escherichia coli. Kind of test: Inhibition of large ribosomal subunit assembly in Escherichia coli assessed as accumulation of 23S rRNA in 40S fraction at 7 ug/ml after 2 hrs by sucrose gradient fractionation at 25 degC. In kind it is functional, organism-based. In short, it runs like this: as §1
Test [19] relates to Escherichia coli. The test can be described thus: Inhibition of large ribosomal subunit assembly in Escherichia coli assessed as accumulation of 23S rRNA in 70S and 50S fractions at 100 ug/ml after 1 hr by sucrose gradient fractionation at 37 degC. It counts as functional, organism-based. In short, it runs like this:
as §1

For test [20], the system named is Staphylococcus aureus. Kind of test: Antimicrobial activity against Staphylococcus aureus UCN14 with A2058T mutation in rrl allele. It counts as functional. The gist of the method: (§5)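 Clinical S. aureus isolates carrying rRNA operon mutations: UCN14 has A2058T in 4 of 5 rrl alleles, UCN17 has A2058G in 4 of 6, and UCN18 has A2059G in 3 of 5. MIC was determined for erythromycin by microbroth dilution in 96-well plates.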

Test [21] deals with Escherichia coli. The test can be described thus: Inhibition of small ribosomal subunit assembly in Escherichia coli assessed as accumulation of 16S rRNA at 100 ug/ml after 2 hrs by sucrose gradient fractionation at 25 degC. In kind it is functional, organism-based. In short, it runs like this: as §1
For test [22], the system named is Escherichia coli. Kind of test: Inhibition of large ribosomal subunit assembly in Escherichia coli assessed as accumulation of 23S rRNA in 40S fraction at 100 ug/ml after 2 hrs by sucrose gradient fractionation at 25 degC. In kind it is functional, organism-based. The gist of the method:
as §1

The test system of test [23] is Staphylococcus aureus. Kind of test: Antimicrobial activity against Staphylococcus aureus UCN17 with A2058G mutation in rrl allele. It counts as functional. The gist of the method: as §5
Test [24] concerns Escherichia coli. The test can be described thus: Inhibition of ribosomal subunit assembly in Escherichia coli assessed as reduction in mature 23S rRNA at 7 ug/ml in presence of E-peptide. In kind it is functional.
Test [25] concerns Staphylococcus aureus. Kind of test: Antimicrobial activity against Staphylococcus aureus UCN18 with A2059G mutation in rrl allele. It counts as functional. In short, it runs like this:
as §5

For test [26], the system named is Escherichia coli. The test can be described thus: Inhibition of large ribosomal subunit assembly in Escherichia coli assessed as accumulation of 23S rRNA in 40S fraction at 100 ug/ml after 1 hr by sucrose gradient fractionation at 37 degC. It counts as functional, organism-based. In short, it runs like this:
as §1

Test [27] deals with Escherichia coli. The test can be described thus: Antimicrobial activity against Escherichia coli at 100 ug/ml after 8 hrs. In kind it is functional. In short, it runs like this:
as §3

Test [28] has as its system Escherichia coli. The test can be described thus: Inhibition of large ribosomal subunit assembly in Escherichia coli assessed as accumulation of 23S rRNA in 70S and 50S fractions at 100 ug/ml after 2 hrs by sucrose gradient fractionation at 25 degC. It counts as functional, organism-based. In short, it runs like this:
as §1

The subject of test [29] is Escherichia coli. Kind of test: Inhibition of ribosomal subunit assembly in Escherichia coli assessed as reduction in mature 23S rRNA at 100 ug/ml. It counts as functional.
In test [30] the test system is Escherichia coli. Kind of test: Inhibition of small ribosomal subunit assembly in Escherichia coli assessed as accumulation of 16S rRNA at 100 ug/ml after 1 hr by sucrose gradient fractionation at 37 degC. It counts as functional, organism-based. The gist of the method: as §1

SMILES strings stand for the structures. Values after ≈ are worked out from the molar mass of the structure shown. Active and inactive are the calls of the source. The rule behind the calls is not given here.

For the compound `O=C(N[C@H](CO)[C@H](O)c1ccc([N+](=O)[O-])cc1)C(Cl)Cl` [CHLORAMPHENICOL], the inhibition entry in test [1], in test [2], in test [5], in test [6], in test [7] and in test [8] was “Active” throughout. The inhibition result in test [9], in test [10], in [11], in test [12], in test [13] and in test [14] was “Active” in each case. The inhibition entry in [15], in test [16], in test [17] and in test [18] was “Active” throughout. Moreover, the Activity in test [3] turned out to be 70%. Moreover, in [4], the inhibition (as a rule, the drop in the measured response relative to a control, in per cent) at 7 µg/mL was 50%.
As to `CC[C@H]1OC(=O)[C@H](C)[C@@H](O[C@H]2C[C@@](C)(OC)[C@@H](O)[C@H](C)O2)[C@H](C)[C@@H](O[C@@H]2O[C@H](C)C[C@H](N(C)C)[C@H]2O)[C@](C)(O)C[C@@H](C)C(=O)[C@H](C)[C@@H](O)[C@]1(C)O` [ERYTHROMYCIN], the inhibition result in test [19], in [2], in test [21], in test [22], in [6] and in [8] was “Active” in each case. Also, the inhibition result in test [9], in test [10], in [11], in [28], in test [12] and in test [30] was “Active” in each case. Moreover, the inhibition result in test [15], in [16] and in test [17] was “Active” throughout. Further, the MIC in test [20], in test [23] and in test [25] was 512 mg/L (≈ 698 µM) in each case. Moreover, the inhibition at 7 µg/mL in test [24] is 60%. In addition, the outcome in test [26] was Active. Moreover, the Activity in [27] is recorded as 70%. The inhibition at 100 µg/mL in test [29] was determined as 30%.
